Compounds with a hit are over-represented: about 2.9% of the library has one in this group of screens.
TRPC6 activator: activators of mouse TRPC6 channel; Q61143; HEK293-TRPC6 membrane potential dye fluorescence; active compounds read high; B-score at 10 µM; 0.13% of 310,000 active; AID 2550;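 active = B-score of the integrated fluorescence ratio above library mean plus 3 SD, and starting fluorescence ratio within library mean plus 5 SD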;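 also: higher score means more depolarization so channel activation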
TRPC4 act: opens the mouse TRPC4 cation channel | Q9QUQ5 | HEK293 TRPC4beta/mu-opioid, Fluo4 calcium fluorescence; active compounds read high | B-score at 10 µM | 0.49% of 310,000 active;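 active = B-score above 5 SD of library B-scores, and initial fluorescence ratio not above library mean plus 5 SD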;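 also: positive B-score marks a calcium rise read as TRPC4 activation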
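Technique: kinetic Fluo4 calcium fluorescence; Test system: TRPC4beta and mu-opioid receptor HEK293 stable cells; Measure: B-scored integrated calcium fluorescence ratio; Benchmarks: low control buffer alone, high control maximal DAMGO; Schedule: 45 min room-temperature Fluo4 loading, 110 s read.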
TRPC4 inh: blocks the mouse TRPC4 cation channel. 0.39% of 300,000 active. AID 2247. B-score at 10 µM. HEK293 TRPC4beta/mu-opioid, DAMGO-evoked Fluo4 calcium flux; active compounds read low;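 active = B-score over 3 SD under the library average, no early fluorescence shift, positive overall ratio signal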
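test system = HEK293 cells with stable TRPC4beta plus mu-opioid receptor expression | detection = Fluo4 Ca2+ flux fluorescence | read-out = integrated fluorescence ratio relative to baseline, converted to per-well B score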
Kir21 inh: inhibitors of mouse Kir2.1 inward-rectifier potassium channel; P35561; HEK293-Kir2.1, FluxOR thallium flux fluorescence; active compounds read low; B-score at 10 µM; 0.85% of 310,000 active; AID 1672;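 active = fluorescence ratio B-score at or below minus 3 SD of library scores, with starting-brightness B-score within 2 SD, cut at about -4.2 in these data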;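 also: channel flux triggered by added potassium and thallium sulfate stimulus; B-score of peak minus minimum fluorescence over baseline after thallium stimulus; more negative B-score means stronger Kir2.1 block with less thallium influx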
Target sequence (P35561 whole entry, looked up): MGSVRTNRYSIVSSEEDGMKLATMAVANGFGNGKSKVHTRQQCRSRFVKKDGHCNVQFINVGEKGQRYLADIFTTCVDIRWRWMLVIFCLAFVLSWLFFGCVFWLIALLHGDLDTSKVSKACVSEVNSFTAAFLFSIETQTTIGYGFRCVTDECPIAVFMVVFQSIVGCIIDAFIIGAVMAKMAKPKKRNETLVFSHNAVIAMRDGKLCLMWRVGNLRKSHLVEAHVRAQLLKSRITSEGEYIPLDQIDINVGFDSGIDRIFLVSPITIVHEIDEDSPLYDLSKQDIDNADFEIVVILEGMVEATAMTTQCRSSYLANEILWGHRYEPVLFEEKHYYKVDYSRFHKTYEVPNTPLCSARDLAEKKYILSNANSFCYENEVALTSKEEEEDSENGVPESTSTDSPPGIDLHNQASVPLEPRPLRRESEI
TRPC4 PAM: allosteric potentiators of mouse TRPC4 channel. 0.42% of 310,000 active. HEK293 TRPC4beta/mu-opioid, DAMGO EC20, Fluo-4 Ca2+ flux; active compounds read high. B-score at 10 µM. Q9QUQ5;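 active = B-score of calcium response area above 5 SD of library B-scores, with initial fluorescence ratio within 5 SD of library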
TRPC6 inh: inhibitors of mouse TRPC6 channel. Q61143. HEK293-TRPC6, membrane potential dye, ACh-evoked depolarization; active compounds read low. B-score at 10 µM. 1.1% of 310,000 active. AID 2553;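 active = B-score under library mean minus 3 SD, initial fluorescence not abnormally high, positive integrated signal ratio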;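 also: B-score derived from integrated fluorescence ratio over the kinetic read; more negative B-score means stronger inhibition of depolarization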
Hits are given with their value; - = inactive; . = not tested or not shown.

SMILES | TRPC6 activator | TRPC4 act | TRPC4 inh | Kir21 inh | TRPC4 PAM | TRPC6 inh
C(=C\c1ccccc1)/CSc1nnc(-c2ccncc2)n1Cc1ccco1 | - | - | - | -5.13 | - | -
CCOCc1nnc(NC(=O)c2c(-c3ccccc3)noc2C)s1 | - | - | - | - | - | -
CC1=NN(c2ccccc2)C(=O)/C1=C/c1c(O)n(-c2ccc(F)c(Cl)c2)[nH]c1=O | - | - | -8 | - | - | -
O=C(O)c1ccc(-c2nc(-c3ccccc3)c(-c3cccs3)[nH]2)cc1 | - | - | - | - | - | -
COc1ccc(CN(C)CC(=O)Nc2sc3c(c2C#N)CCC3)cc1OC | - | - | -6 | - | - | -
CCOC(=O)CCS(=O)(=O)c1nc(-c2ccccc2)cc(C(F)(F)F)n1 | - | - | - | - | - | -
CC1=CC(=O)N(c2ccc(C)cc2)C1c1ccc(Cl)cc1 (configuration not stated) | - | - | - | -4.5 | - | -
O=C(Nc1ccccc1)N1CCN(Cc2ccc(Cl)cc2)CC1 | - | - | - | - | - | -
C=CCc1cccc(CNc2nc3ccccc3n2C(C)C)c1O | - | - | - | - | - | -
Cc1ccc(S(=O)(=O)CCC(=O)OCC(=O)c2c(C)[nH]c3ccccc23)cc1 | - | - | - | - | - | -
CCCCN(C)CCCNC(=O)c1cc(-c2cccnc2)nc2ccccc12 | - | - | - | - | - | -
N=c1n(CCN2CCCCC2)c2ccccc2n1CC(O)c1ccc(Cl)c(Cl)c1 (configuration not stated) | - | - | - | -8.6 | - | -
CCN(CC)S(=O)(=O)c1ccc(Cl)c(OC)c1 | - | - | - | - | - | -
Cc1ccc(C2Cc3cc(O)c(O)cc3CN2)cc1 (configuration not stated) | - | - | - | -7.5 | - | -
O=C(c1ccc(CSc2nc3ccncc3[nH]2)cc1)N1CCCCCC1 | - | - | - | - | - | -
COc1cc(CC(=O)OCC(=O)Nc2ccc(N3CCOCC3)cc2)cc(OC)c1OC | - | - | - | - | - | -
Cc1cccc(CSc2nnc(CCNC(=O)OC(C)(C)C)o2)c1 | - | - | - | -6.75 | - | -
COc1ccc(C2SCC(=O)N2c2ccc(C)cc2)cc1 (configuration not stated) | - | - | - | - | - | -
C/C(=C\c1ccccc1)C(=O)N1CCN(c2cccc(C(F)(F)F)c2)CC1 | - | - | - | - | - | -
COc1ccc(CCNC(=O)C2CCCN2S(=O)(=O)c2cccc3nsnc23)cc1OC (configuration not stated) | - | - | - | - | - | -
CC1(C)Cc2nc3n[nH]c(N)c3cc2CO1 | - | - | . | - | - | -
C=CCNCCOc1ccc(C(C)(C)c2ccccc2)cc1 | - | - | - | -12 | - | -
C[C@H](NC(=O)c1[nH]cnc1C(=O)Nc1ccc(CNC(=O)OC(C)(C)C)cc1)C(=O)OCc1ccccc1 | - | - | - | - | - | -
Cc1cccc(Cn2c(SCCN3CCCCC3)nc3c2c(=O)[nH]c(=O)n3C)c1 | - | - | - | - | - | -5.7
COc1cccc(NC(=O)c2nc(SC)ncc2Cl)c1 | - | - | - | - | - | -
SMILES | TRPC6 activator | TRPC4 act | TRPC4 inh | Kir21 inh | TRPC4 PAM | TRPC6 inh
CC(=O)N(CCC(Cc1ccccc1)c1ccco1)Cc1ccco1 (configuration not stated) | - | - | - | -12 | - | -
COc1nn(-c2ccccc2)c(=O)c(Cl)c1Cl | - | - | - | - | - | -
Oc1ccccc1Nc1nc(NCc2ccccc2)c2ccccc2n1 | - | - | - | - | - | -
N=c1c2c(-c3ccccc3)c(-c3ccccc3)n(Cc3ccco3)c2ncn1CCCN1CCOCC1 | - | - | - | -7.1 | - | -
CC(C(=O)Nc1ccc(OCc2ccccc2)cc1)N1CCCC1 (configuration not stated) | - | - | - | - | - | -
CCCCN(C(=O)CCn1c(=O)oc2ccccc21)c1ccccc1 | - | - | - | -8.2 | - | -
O=C(Nc1ccccc1N1CCN(C(=O)c2ccccc2)CC1)c1ccc(Br)o1 | - | - | -7 | - | - | -
CC(C)C(=O)N1CCN(c2nc(-c3ccccc3)c3c(c2C#N)CCCC3)CC1 | - | - | - | - | 14 | -
CC1CCCC(C)N1C(=O)COC(=O)Cc1ccc(Cl)cc1 (configuration not stated) | - | - | - | - | - | -
CCC(CC)c1nnc(NC(=O)c2c(C)nn(Cc3ccccc3Cl)c2C)s1 | - | - | - | - | 21 | -
CCN1C(=O)c2cccc3c(S(=O)(=O)Nc4ncccc4C)ccc1c23 | - | - | - | - | - | -
O=S(=O)(c1ccc(F)c(F)c1)N1CCCc2ccccc21 | - | - | - | -5.38 | - | -
N#C/C(=C\c1ccccc1Cl)C(=O)Nc1ccccn1 | - | - | - | - | - | -
CC1CCc2sc3ncnc(N4CCOCC4)c3c2C1 (configuration not stated) | - | - | -6 | - | - | -
CCc1cc(CC)c(/C=N/NC(N)=O)c(CC)c1 | - | - | - | -7.3 | - | -
COc1cc2[nH]c(C(=O)N3CC(C)OC(C)C3)cc2c(OC)c1OC (configuration not stated) | - | - | - | - | - | -
CCC1CCCCN1CCCNC(=O)c1c(O)nc2cc(C)ccn2c1=O (configuration not stated) | - | - | - | - | - | -
COc1ccc(OCC(=O)Nn2c(-c3ccc(OC)cc3)nc3ccccc3c2=O)cc1 | - | - | - | - | - | -
COc1ccc(N2CCN(CC(O)COCCOc3ccc(Br)cc3)CC2)cc1 (configuration not stated) | - | - | - | -4.3 | - | -
CC1=C(C)CC(C(=O)N2CCN(C/C=C/c3ccccc3)CC2)C(C(=O)O)C1 (configuration not stated) | - | - | - | - | - | -
COC(=O)CC1c2cc(OC)c(OC)cc2CC(=O)c2cc(OC)c(OC)cc21 (configuration not stated) | - | - | - | - | - | -
Nc1ccc(C(=O)N/N=C/c2cn(Cc3ccccc3F)c3ccccc23)cc1 | - | - | - | - | 11 | -
COc1ccc(C(C(=O)NCc2ccc(F)cc2)N(Cc2cccnc2)C(=O)c2snc(C(N)=O)c2N)cc1 (configuration not stated) | - | - | - | - | - | -

High-throughput results from PubChem.
